Assays:
[1] = biological target: T1, SaFtsZ (Staphylococcus aureus, UniProt P0A031); experiment: FtsZ polymerization light-scattering; format: biochemical, S. aureus; conditions: for extent of stimulation of FtsZ polymerization (A340): 40 μg/mL compound or comparator drug
T1 sequence (P0A031 1-390): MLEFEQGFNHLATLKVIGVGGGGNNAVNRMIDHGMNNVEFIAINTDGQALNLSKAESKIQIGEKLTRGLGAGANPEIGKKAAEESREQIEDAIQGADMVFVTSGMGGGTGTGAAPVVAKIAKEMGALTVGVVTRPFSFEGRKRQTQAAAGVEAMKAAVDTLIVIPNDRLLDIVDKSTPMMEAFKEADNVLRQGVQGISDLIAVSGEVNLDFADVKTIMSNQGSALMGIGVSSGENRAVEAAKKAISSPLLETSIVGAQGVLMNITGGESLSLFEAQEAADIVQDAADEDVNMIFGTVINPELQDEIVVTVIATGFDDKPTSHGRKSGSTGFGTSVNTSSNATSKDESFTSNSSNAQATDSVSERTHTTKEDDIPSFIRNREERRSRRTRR

[2] = tested on: S. aureus 8325-4 (MSSA); experiment: MIC broth microdilution, S. aureus 8325-4; format: cell-based; conditions: 24 h
[3] = tested on: S. aureus ATCC 33591 (MRSA); experiment: MIC broth microdilution, S. aureus ATCC 33591; format: cell-based; conditions: CAMH broth + 2% NaCl, 24 h, 37 °C
[4] = tested on: S. aureus Mu3 (MRSA); experiment: MIC broth microdilution, S. aureus Mu3; format: cell-based; conditions: S. aureus Mu3 (MRSA, hetero-GISA); CAMH broth + 2% NaCl, 24 h, 37 °C
[5] = tested on: E. faecalis ATCC 19433 (VSE); experiment: MIC broth microdilution, E. faecalis ATCC 19433; format: cell-based; conditions: CAMH broth, 24 h, 37 °C
[6] = tested on: E. faecalis ATCC 51575 (VRE); experiment: MIC broth microdilution, E. faecalis ATCC 51575; format: cell-based; conditions: CAMH broth, 24 h, 37 °C
[7] = biological target: MAP-rich porcine β-tubulin (70% β-tubulin, 30% MAPs) (Sus scrofa, UniProt P02554); experiment: Tubulin polymerization light-scattering; format: biochemical; conditions: 2 mg/mL porcine β-tubulin, 1 mM GTP, 37 °C
[8] = biological target: S. aureus FtsZ (SaFtsZ), wild-type (Staphylococcus aureus, UniProt P0A031); format: binding
[9] = biological target: E. coli FtsZ (EcFtsZ) (Escherichia coli, UniProt P0A9A6); experiment: Fluorescence anisotropy determination of compound-FtsZ binding affinity, EcFtsZ
[10] = biological target: E. faecalis FtsZ (EfFtsZ) (Enterococcus faecalis, UniProt O08439); experiment: Fluorescence anisotropy determination of compound-FtsZ binding affinity, EfFtsZ; conditions: for binding to FtsZ (qualitative; Kd not quantifiable): EfFtsZ
[11] = tested on: E. coli N43 (acrA1)
[12] = tested on: S. aureus; experiment: Emergence of resistance, large inoculum approach; format: cell-based; conditions: ~3 × 10^9 CFU/mL S. aureus on TSA plates with agent at 4- to 32-fold MIC; 24 h
[13] = tested on: S. aureus; conditions: known from literature; cited from earlier work
[14] = biological target: T2, EcFtsZ (Escherichia coli, UniProt P0A9A6); experiment: FtsZ polymerization light-scattering; format: biochemical, E. coli
[15] = biological target: T3, E185A mutant SaFtsZ (Staphylococcus aureus, UniProt P0A031, E185A); experiment: Fluorescence anisotropy binding affinity, E185A mutant SaFtsZ; set-up: species or system S. aureus; conditions: ratio of Kd values
[16] = biological target: T4, I228R mutant SaFtsZ (Staphylococcus aureus, UniProt P0A031, I228R); experiment: Fluorescence anisotropy binding affinity, I228R mutant SaFtsZ; set-up: species or system S. aureus; conditions: ratio of Kd values
[17] = biological target: EfFtsZ (Enterococcus faecalis, UniProt O08439); experiment: FtsZ polymerization light-scattering; format: biochemical, E. faecalis
[18] = biological target: T3, E185A mutant SaFtsZ; experiment: FtsZ polymerization light-scattering; format: biochemical, S. aureus
[19] = biological target: T4, I228R mutant SaFtsZ; experiment: FtsZ polymerization light-scattering; format: biochemical, S. aureus
[20] = biological target: G196A mutant SaFtsZ (Staphylococcus aureus, UniProt P0A031, G196A); experiment: FtsZ polymerization light-scattering; format: biochemical, S. aureus; conditions: G196A mutant (not shown)
[21] = biological target: SaFtsZ-bound BoGTPγS (GTP binding pocket) (Staphylococcus aureus, UniProt P0A031); experiment: BoGTPγS fluorescence anisotropy competition assay, SaFtsZ; conditions: 1 μM BoGTPγS, 5 μM FtsZ, competitor 0 to 40 μM
Method in brief: (§1)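 Competition anisotropy assay: 1 μM BODIPY-GTPγS with 0 or 5 μM FtsZ, plus test compound or unlabeled GTP (0–40 μM), in 50 mM Tris·HCl pH 7.4, 50 mM KCl, 2 mM magnesium acetate. After 5 min at 25 °C, probe anisotropy was read (ex 488/em 510 nm, 4 nm bandwidths), compared with FtsZ-free probe. Triplicates averaged.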

[22] = biological target: EcFtsZ-bound BoGTPγS (GTP binding pocket) (Escherichia coli, UniProt P0A9A6); experiment: BoGTPγS fluorescence anisotropy competition assay, EcFtsZ; set-up: species or system E. coli; conditions: 1 μM BoGTPγS, 5 μM FtsZ, competitor 0 to 40 μM
Method in brief: as §1

[23] = biological target: EfFtsZ-bound BoGTPγS (GTP binding pocket) (Enterococcus faecalis, UniProt O08439); experiment: BoGTPγS fluorescence anisotropy competition assay, EfFtsZ; set-up: species or system E. faecalis; conditions: 1 μM BoGTPγS, 5 μM FtsZ, competitor 0 to 40 μM
[24] = biological target: T1, SaFtsZ; experiment: Transmission electron microscopy of compound-induced FtsZ polymers, SaFtsZ; format: biochemical; conditions: 20 μg/mL
[25] = biological target: T2, EcFtsZ; experiment: Transmission electron microscopy of compound-induced FtsZ polymers, EcFtsZ; format: biochemical, E. coli; conditions: 20 μg/mL
[26] = tested on: S. aureus 8325-4 (MSSA); experiment: Time-kill assay; format: cell-based; conditions: for reduction of bacterial number (CFUs): 8 × MIC (8 μg/mL)
Method in brief: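 Exponential-phase S. aureus 8325-4 was diluted in cation-adjusted Mueller-Hinton broth to 10^5–10^6 CFU/mL, with DMSO as vehicle control. Cultures were shaken at 37 °C and sampled at 0, 2, 4 and 6 h. Samples were plated on tryptic soy agar, centrifuged and resuspended when undiluted to avoid carry-over. Colonies were counted after 24 h at 37 °C.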

[27] = tested on: S. aureus 8325-4 (MSSA); format: cell-based; conditions: after 12 incubation cycles
[28] = biological target: T2, EcFtsZ; conditions: previously reported; cited from earlier work
[29] = tested on: S. aureus ATCC 49951 (MSSA); experiment: MIC broth microdilution, S. aureus ATCC 49951; format: cell-based; conditions: Staphylococcus aureus, ATCC49951|MSSA, 24 h
[30] = tested on: S. aureus 8325-4; experiment: Minimum bactericidal concentration; format: cell-based
[31] = 40 μg/mL compound or comparator drug
[32] = compound 0 to 40 μg/mL, 10 μM protein, 1 mM GTP, 25 °C

T2 sequence (P0A9A6 whole entry): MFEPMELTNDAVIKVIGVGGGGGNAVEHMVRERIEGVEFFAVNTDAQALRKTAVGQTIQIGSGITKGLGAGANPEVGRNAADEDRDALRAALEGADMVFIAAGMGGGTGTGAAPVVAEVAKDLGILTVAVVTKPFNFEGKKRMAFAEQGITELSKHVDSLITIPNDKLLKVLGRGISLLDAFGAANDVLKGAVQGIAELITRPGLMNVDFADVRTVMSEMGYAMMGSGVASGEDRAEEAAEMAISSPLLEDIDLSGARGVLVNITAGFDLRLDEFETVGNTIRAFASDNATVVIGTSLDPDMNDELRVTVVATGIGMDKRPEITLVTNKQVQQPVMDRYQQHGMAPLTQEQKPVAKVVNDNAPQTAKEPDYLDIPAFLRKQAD
MAP-rich porcine β-tubulin (70% β-tubulin, 30% MAPs), sequence (P02554 whole entry): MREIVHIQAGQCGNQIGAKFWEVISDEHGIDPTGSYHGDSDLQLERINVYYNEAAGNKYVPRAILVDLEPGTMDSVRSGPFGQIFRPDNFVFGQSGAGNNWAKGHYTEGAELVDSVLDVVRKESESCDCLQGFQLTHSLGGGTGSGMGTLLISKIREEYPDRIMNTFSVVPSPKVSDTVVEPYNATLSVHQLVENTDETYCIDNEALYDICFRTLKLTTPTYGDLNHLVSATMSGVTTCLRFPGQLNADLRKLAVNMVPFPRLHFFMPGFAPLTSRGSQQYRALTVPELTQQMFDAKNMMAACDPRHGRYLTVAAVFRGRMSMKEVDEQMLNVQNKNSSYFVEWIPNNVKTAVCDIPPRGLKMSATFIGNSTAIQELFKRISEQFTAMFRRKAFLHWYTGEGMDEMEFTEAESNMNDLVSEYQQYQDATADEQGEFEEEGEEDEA
MAP-rich porcine β-tubulin (70% β-tubulin, 30% MAPs), sequence (P02550 whole entry partner): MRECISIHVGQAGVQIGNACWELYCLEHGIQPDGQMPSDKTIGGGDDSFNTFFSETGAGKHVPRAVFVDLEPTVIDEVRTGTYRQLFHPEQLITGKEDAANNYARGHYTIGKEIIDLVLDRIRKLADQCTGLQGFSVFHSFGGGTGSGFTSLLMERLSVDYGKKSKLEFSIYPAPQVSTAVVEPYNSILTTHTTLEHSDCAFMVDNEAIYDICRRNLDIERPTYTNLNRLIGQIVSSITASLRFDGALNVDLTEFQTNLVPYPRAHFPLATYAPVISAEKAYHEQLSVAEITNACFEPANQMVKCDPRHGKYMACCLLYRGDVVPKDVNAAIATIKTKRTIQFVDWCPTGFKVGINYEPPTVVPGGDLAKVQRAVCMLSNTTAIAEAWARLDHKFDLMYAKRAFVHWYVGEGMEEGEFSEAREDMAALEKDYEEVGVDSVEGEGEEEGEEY
EcFtsZ-bound BoGTPγS (GTP binding pocket), sequence (P0A9A6 whole entry): as the sequence (P0A9A6 whole entry) above
E. coli FtsZ (EcFtsZ), sequence (P0A9A6 whole entry): as above

oxacillin
extent of stimulation of FtsZ polymerization (A340) ([1]; SaFtsZ): negligible impact | MIC ([2]; S. aureus 8325-4 (MSSA), CAMH broth, 37 °C, ≥90% growth inhibition): 0.063 mg/L | MIC [3]: >64.0 mg/L | MIC [4]: >64.0 mg/L | MIC [5]: 8.0 mg/L | MIC [6]: 64.0 mg/L

CC(=O)O[C@H]1C(=O)[C@@]2(C)[C@H]([C@H](OC(=O)c3ccccc3)[C@]3(O)C[C@H](OC(=O)[C@H](O)[C@@H](NC(=O)c4ccccc4)c4ccccc4)C(C)=C1C3(C)C)[C@]1(OC(C)=O)CO[C@@H]1C[C@@H]2O [paclitaxel]
impact on tubulin polymerization (A340) ([7]; 25 μg/mL): expected stimulatory impact

CC(C)(C)c1ccc(-c2ccnc(CNC(=N)N)c2)cc1 [compound 14, 1-((4-(4-(tert-Butyl)phenyl)pyridin-2-yl)methyl)guanidine]
binding to FtsZ (qualitative; Kd not quantifiable) [8]: weak nature of the binding interactions | binding to FtsZ (qualitative; Kd not quantifiable) [9]: weak nature of the binding interactions | binding to FtsZ (qualitative; Kd not quantifiable) [10]: weak nature of the binding interactions | AcrAB efflux pump substrate (inferred from MIC N43 vs W4573) [11]: substrates of the AcrAB efflux pump

CO[C@H]1/C=C/O[C@@]2(C)Oc3c(C)c(O)c4c(O)c(c(/C=N/N5CCN(C)CC5)c(O)c4c3C2=O)NC(=O)/C(C)=C\C=C\[C@H](C)[C@H](O)[C@@H](C)[C@@H](O)[C@@H](C)[C@H](OC(C)=O)[C@@H]1C [rifampicin, reference compound]
agent-containing plates on which colonies were observed [12]: 100% | rate of induced spontaneous mutants in S. aureus [13]: 10^−6 to 10^−8

CC1(C)S[C@@H]2[C@H](NC(=O)[C@H](N)c3ccccc3)C(=O)N2[C@H]1C(=O)[O-].[Na+] [ampicillin, reference compound]
extent of stimulation of FtsZ polymerization (A340) [14, 31]: negligible impact

COC(=O)Nc1nc2cc(C(=O)c3cccs3)ccc2[nH]1 [nocodazole]
impact on tubulin polymerization (A340) ([7]; 10 μg/mL): expected inhibitory impact

CCC[C@@H]1C[C@@H](C(=O)N[C@@H]([C@H]2O[C@H](SC)[C@H](O)[C@@H](O)[C@H]2O)[C@H](C)Cl)N(C)C1.Cl [clindamycin, reference compound]
extent of stimulation of FtsZ polymerization (A340) ([1]; SaFtsZ): negligible impact

CC(C)(C)c1ccc(-c2cccc(CNC(=N)N)c2)cc1 [compound 13, 1-((4′-(tert-Butyl)-[1,1′-biphenyl]-3-yl)methyl)guanidine]
affinity for EfFtsZ lower than affinity for SaFtsZ and EcFtsZ ([10]; ratio of Kd values): approximately 6 fold | affinity for E185A mutant lower than for wild-type SaFtsZ [15]: approximately 10 fold | affinity for I228R mutant lower than for wild-type SaFtsZ [16]: approximately 10 fold | impact on FtsZ polymerization dynamics (A340) ([1]; SaFtsZ, compound 0 to 40 μg/mL, 10 μM protein, 1 mM GTP, 25 °C): increases both the kinetics and extent | impact on SaFtsZ polymerization (A340) ([1]; wild-type SaFtsZ, 10 μg/mL): stimulatory impact | impact on FtsZ polymerization dynamics (A340) [14, 32]: increases both the kinetics and extent | impact on FtsZ polymerization dynamics (A340) [17, 32]: increases both the kinetics and extent | impact on SaFtsZ polymerization (A340) ([18]; 10 μg/mL): essentially no effect | magnitude of stimulation of SaFtsZ polymerization (A340) ([18]; 20 μg/mL): markedly lower than that observed for wild-type SaFtsZ | impact on SaFtsZ polymerization (A340) ([19]; 10 μg/mL): essentially no effect | magnitude of stimulation of SaFtsZ polymerization (A340) ([19]; 20 μg/mL): markedly lower than that observed for wild-type SaFtsZ | effect of G196A mutation on stimulation of SaFtsZ polymerization by compound [20]: negligible effect | effect on anisotropy of FtsZ-bound BoGTPγS [21]: does not significantly alter the anisotropy | effect on anisotropy of FtsZ-bound BoGTPγS [22]: does not significantly alter the anisotropy | effect on anisotropy of FtsZ-bound BoGTPγS [23]: does not significantly alter the anisotropy | FtsZ polymer assembly and bundling by EM [24]: promotes both the assembly and bundling of SaFtsZ polymers | FtsZ polymer assembly and bundling by EM [25]: promoting only the assembly, and not the bundling, of EcFtsZ polymers | reduction of bacterial number (CFUs) ([26]; within 2 h): three logs | reduction of bacterial number (CFUs) ([26]; within 6 h): four logs | rate of kill relative to vancomycin ([26]; both agents at 8 × MIC): approximately 100 times | change of MIC over repeated incubation cycles [27]: did not change to any significant degree | agent-containing plates on which colonies were observed [12]: none | impact on tubulin polymerization (A340) ([7]; 40 μg/mL): negligible impact | AcrAB efflux pump substrate (inferred from MIC N43 vs W4573) [11]: substrate for the AcrAB efflux transporter

Nc1nc2c(ncn2[C@@H]2O[C@H](COP(=O)(O)OP(=O)(O)OP(=O)(O)O)[C@@H](O)[C@H]2O)c(=O)[nH]1 [GTP, reference compound]
effect on anisotropy of FtsZ-bound BoGTPγS [21]: marked, concentration-dependent decrease | effect on anisotropy of FtsZ-bound BoGTPγS [22]: marked, concentration-dependent decrease | effect on anisotropy of FtsZ-bound BoGTPγS [23]: marked, concentration-dependent decrease

CC(C)(C)c1ccc(-c2cc(CNC(=N)N)ncn2)cc1 [compound 15, 1-((6-(4-(tert-Butyl)phenyl)pyrimidin-4-yl)methyl)guanidine]
binding to FtsZ (qualitative; Kd not quantifiable) [8]: weak nature of the binding interactions | binding to FtsZ (qualitative; Kd not quantifiable) [9]: weak nature of the binding interactions | binding to FtsZ (qualitative; Kd not quantifiable) [10]: weak nature of the binding interactions | AcrAB efflux pump substrate (inferred from MIC N43 vs W4573) [11]: substrates of the AcrAB efflux pump

NC(=O)c1c(F)ccc(OCc2nc3cc(Cl)cnc3s2)c1F [PC190723]
impact on EcFtsZ polymerization [28]: does not affect the polymerization

CN[C@H](CC(C)C)C(=O)N[C@H]1C(=O)N[C@@H](CC(N)=O)C(=O)N[C@H]2C(=O)N[C@H]3C(=O)N[C@H](C(=O)N[C@H](C(=O)O)c4cc(O)cc(O)c4-c4cc3ccc4O)[C@H](O)c3ccc(c(Cl)c3)Oc3cc2cc(c3O[C@@H]2O[C@H](CO)[C@@H](O)[C@H](O)[C@H]2O[C@H]2C[C@](C)(N)[C@H](O)[C@H](C)O2)Oc2ccc(cc2Cl)[C@H]1O.Cl [vancomycin]
extent of stimulation of FtsZ polymerization (A340) [17, 31]: negligible impact | MIC ([2]; Staphylococcus aureus, MSSA): 0.5 mg/L | MIC [29]: 0.5 mg/L | MBC/MIC [30]: 2
